Experimental data taken from ChEMBL document CHEMBL1146597, “Synthesis, in vitro affinity, and efficacy of a bis 8-ethynyl-4H-imidazo[1,5a]- [1,4]benzodiazepine analogue, the first bivalent alpha5 subtype selective BzR/GABA(A) antagonist” (J Med Chem, 2003).

What was measured:
[1] = biological target: T1, GABA-A receptor; alpha-1/beta-3/gamma-2 (Homo sapiens, UniProt P14867+P18507+P28472); assay: In vitro binding affinity for human GABA-A receptor alpha-1-beta-3-gamma-2 subunits expressed in L(tk-) cell membranes
T1 sequence (P14867 whole entry): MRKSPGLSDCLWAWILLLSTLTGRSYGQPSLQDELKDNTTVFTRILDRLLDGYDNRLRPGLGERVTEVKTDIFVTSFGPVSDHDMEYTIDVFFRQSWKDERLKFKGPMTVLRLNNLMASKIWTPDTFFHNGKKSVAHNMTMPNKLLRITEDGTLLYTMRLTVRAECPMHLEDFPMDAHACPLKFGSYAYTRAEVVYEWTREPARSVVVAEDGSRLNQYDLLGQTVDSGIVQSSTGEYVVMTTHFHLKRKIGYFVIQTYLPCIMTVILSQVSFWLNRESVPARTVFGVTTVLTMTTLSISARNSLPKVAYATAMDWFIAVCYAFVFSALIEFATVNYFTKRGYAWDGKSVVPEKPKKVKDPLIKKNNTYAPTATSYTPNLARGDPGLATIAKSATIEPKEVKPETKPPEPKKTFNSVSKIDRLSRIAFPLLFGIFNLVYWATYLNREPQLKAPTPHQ
T1 sequence (P18507 whole entry): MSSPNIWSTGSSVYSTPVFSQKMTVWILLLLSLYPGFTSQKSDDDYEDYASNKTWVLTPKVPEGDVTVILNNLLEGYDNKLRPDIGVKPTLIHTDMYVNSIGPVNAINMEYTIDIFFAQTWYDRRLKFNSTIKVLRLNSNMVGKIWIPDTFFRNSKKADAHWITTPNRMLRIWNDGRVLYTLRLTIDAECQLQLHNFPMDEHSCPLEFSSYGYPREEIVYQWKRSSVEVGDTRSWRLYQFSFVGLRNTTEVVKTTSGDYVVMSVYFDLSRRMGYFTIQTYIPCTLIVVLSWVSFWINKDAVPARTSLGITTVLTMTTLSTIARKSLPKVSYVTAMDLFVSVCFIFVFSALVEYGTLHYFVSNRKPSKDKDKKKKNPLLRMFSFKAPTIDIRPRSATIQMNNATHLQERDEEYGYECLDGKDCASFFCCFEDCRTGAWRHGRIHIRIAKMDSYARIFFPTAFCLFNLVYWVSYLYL
T1 sequence (P28472 whole entry): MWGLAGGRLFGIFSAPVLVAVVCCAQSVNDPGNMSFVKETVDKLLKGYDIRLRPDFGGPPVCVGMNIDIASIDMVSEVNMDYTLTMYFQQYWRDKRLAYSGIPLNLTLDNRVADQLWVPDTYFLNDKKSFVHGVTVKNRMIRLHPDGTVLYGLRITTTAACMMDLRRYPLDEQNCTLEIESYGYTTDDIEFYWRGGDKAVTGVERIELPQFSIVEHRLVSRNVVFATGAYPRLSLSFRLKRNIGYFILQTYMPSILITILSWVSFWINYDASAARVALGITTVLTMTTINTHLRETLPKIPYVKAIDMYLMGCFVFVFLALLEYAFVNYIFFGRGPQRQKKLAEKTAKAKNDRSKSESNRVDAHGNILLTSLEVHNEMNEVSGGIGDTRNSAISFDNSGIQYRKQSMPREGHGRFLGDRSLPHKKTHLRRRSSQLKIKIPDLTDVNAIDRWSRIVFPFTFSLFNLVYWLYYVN
Method in brief: (§1)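 Radioligand displacement on membranes of […] cells expressing human αβ3γ2 receptors, using 1.8 nM [³H]Ro15-1788. Ki taken as the mean of two determinations that differed by less than 10%.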

[2] = In vitro binding affinity for human GABA-A receptor alpha-3-beta-3-gamma-2 subunits expressed in L(tk-) cell membranes
Method in brief: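 Radioligand displacement on Ltk cell membranes expressing human α3β3γ2 receptors, with 1.8 nM [3H]Ro15-1788 as radioligand. Ki is the mean of two determinations that differed by less than 10%.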

[3] = biological target: GABA A receptor alpha-4/beta-3/gamma-2 (Homo sapiens, UniProt P18507+P28472+P48169); assay: In vitro binding affinity for human GABA-A receptor alpha-4-beta-3-gamma-2 subunits expressed in L(tk-) cell membranes
Method in brief: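 Radioligand displacement on Ltk cell membranes expressing human α4β3γ2 receptors, with 8 nM [3H]Ro15-4513 as radioligand. Ki is the mean of two determinations that differed by less than 10%.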

[4] = biological target: T2, GABA-A receptor; alpha-5/beta-3/gamma-2 (Homo sapiens, UniProt P18507+P28472+P31644); assay: In vitro binding affinity for human GABA-A receptor alpha-5-beta-3-gamma-2 subunits expressed in L(tk-) cell membranes; method in brief: as §1
T2 sequence (P18507 whole entry): T1 sequence (P18507 whole entry)
T2 sequence (P28472 whole entry): T1 sequence (P28472 whole entry)
T2 sequence (P31644 whole entry): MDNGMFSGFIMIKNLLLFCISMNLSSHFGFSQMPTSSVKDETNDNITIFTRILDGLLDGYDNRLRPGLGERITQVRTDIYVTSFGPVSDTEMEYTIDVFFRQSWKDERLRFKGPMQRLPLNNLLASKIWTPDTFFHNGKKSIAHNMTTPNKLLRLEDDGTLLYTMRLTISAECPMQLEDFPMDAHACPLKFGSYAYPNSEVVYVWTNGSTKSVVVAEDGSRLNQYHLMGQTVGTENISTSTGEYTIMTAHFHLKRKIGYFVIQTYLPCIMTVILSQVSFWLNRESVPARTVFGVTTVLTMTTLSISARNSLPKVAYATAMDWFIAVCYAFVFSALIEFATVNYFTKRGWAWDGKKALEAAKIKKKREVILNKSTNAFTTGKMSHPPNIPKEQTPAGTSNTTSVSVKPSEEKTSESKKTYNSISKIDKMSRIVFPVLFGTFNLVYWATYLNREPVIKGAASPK

[5] = biological target: GABA-A receptor; alpha-6/beta-3/gamma-2 (Homo sapiens, UniProt P18507+P28472+Q16445); assay: In vitro binding affinity for human GABA-A receptor alpha-6-beta-3-gamma-2 subunits expressed in L(tk-) cell membranes
[6] = biological target: T3, GABA-A receptor; alpha-2/beta-3/gamma-2 (Homo sapiens, UniProt P18507+P28472+P47869); assay: In vitro binding affinity for human GABA-A receptor alpha-2-beta-3-gamma-2 subunits expressed in L(tk-) cell membranes; method in brief: as §1
T3 sequence (P18507 whole entry): T1 sequence (P18507 whole entry)
T3 sequence (P28472 whole entry): T1 sequence (P28472 whole entry)
T3 sequence (P47869 whole entry): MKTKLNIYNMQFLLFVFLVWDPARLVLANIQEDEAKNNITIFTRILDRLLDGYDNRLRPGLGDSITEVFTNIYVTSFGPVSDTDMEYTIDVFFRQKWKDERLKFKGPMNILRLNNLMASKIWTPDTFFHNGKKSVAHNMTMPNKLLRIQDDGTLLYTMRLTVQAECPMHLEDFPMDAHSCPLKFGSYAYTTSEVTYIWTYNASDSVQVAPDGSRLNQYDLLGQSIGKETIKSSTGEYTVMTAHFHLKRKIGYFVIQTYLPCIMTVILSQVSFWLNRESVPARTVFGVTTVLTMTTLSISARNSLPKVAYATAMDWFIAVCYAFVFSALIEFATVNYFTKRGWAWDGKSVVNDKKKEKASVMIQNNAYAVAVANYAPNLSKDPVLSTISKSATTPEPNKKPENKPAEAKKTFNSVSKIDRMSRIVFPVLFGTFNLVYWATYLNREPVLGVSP

Chain of GABA A receptor alpha-4/beta-3/gamma-2 (P48169 whole entry, one chain of several): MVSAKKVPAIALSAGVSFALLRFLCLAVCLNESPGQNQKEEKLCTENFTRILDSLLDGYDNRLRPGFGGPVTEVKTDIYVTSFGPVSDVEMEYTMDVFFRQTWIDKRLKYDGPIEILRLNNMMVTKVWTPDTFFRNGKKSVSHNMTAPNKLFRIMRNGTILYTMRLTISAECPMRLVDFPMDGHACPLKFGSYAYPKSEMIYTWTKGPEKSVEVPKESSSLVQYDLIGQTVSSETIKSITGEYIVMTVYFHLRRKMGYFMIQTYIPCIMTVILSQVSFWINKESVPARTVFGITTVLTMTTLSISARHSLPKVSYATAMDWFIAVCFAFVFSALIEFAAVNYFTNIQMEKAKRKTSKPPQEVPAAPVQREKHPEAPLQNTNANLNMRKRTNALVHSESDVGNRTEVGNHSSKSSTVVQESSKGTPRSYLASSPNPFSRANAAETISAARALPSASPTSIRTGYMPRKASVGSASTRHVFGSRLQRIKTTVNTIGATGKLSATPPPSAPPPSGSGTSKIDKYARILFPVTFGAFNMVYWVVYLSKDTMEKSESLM
Chain of GABA-A receptor; alpha-6/beta-3/gamma-2 (Q16445 whole entry, one chain of several): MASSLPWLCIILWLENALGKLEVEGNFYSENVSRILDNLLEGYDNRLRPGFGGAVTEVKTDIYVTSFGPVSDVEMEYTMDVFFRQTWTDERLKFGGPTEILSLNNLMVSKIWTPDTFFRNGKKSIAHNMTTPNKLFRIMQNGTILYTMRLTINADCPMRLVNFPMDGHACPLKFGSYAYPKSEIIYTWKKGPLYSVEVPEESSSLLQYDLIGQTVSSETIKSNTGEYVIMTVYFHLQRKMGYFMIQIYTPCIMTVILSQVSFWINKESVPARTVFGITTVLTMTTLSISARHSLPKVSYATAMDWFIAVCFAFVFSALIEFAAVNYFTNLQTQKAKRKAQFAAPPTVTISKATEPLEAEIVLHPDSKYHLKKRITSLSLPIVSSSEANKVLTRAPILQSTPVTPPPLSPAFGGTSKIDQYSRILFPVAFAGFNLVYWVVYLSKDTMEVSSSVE

Row | Ki [4] | Ki [5] | Ki [6] | SMILES | Ki [1] | Ki [2] | Ki [3]
1 |  |  |  | CCOC(=O)c1ncn2c1CN(C)C(=O)c1cc(N=[N+]=[N-])ccc1-2 [Ro-154513] | 0.033 µM | 0.025 µM | 
2 |  |  |  | C#Cc1ccc2c(c1)C(=O)N(C)Cc1c(C(=O)OC(C)(C)C)ncn1-2 |  | 0.0187 µM | 
3 |  |  |  | C#Cc1ccc2c(c1)C(=O)N(C)Cc1c(C(=O)OCC)ncn1-2 |  | 0.0258 µM | 0.053 µM
4 | 0.015 µM | > 2 µM | > 1 µM | C#Cc1ccc2c(c1)C(=O)N(C)Cc1c(C(=O)OCCCOC(=O)c3ncn4c3CN(C)C(=O)c3cc(C#C)ccc3-4)ncn1-2 | > 1 µM | 0.858 µM | 1.55 µM
5 |  |  |  | CCOC(=O)c1ncn2c1[C@@H]1CCCN1C(=O)c1cc(OC)ccc1-2 |  | 0.0245 µM | 
6 |  |  |  | CCOC(=O)c1ncn2c1CN(C)C(=O)c1cc(C#C[Si](C)(C)C)ccc1-2 |  | 0.198 µM | 
7 |  |  |  | CN1Cc2c(C(=O)OC(C)(C)C)ncn2-c2ccc(C#C[Si](C)(C)C)cc2C1=O |  | 0.255 µM | 0.0078 µM
